# Test results: ChEMBL document CHEMBL1133331, “Guanylpiperidine peptidomimetics: potent and selective bis-cation inhibitors of factor Xa” (Bioorg Med Chem Lett, 2000)
# Biological target: T1, Coagulation factor X (Homo sapiens, UniProt P00742)
# Experiment: Concentration required to inhibit the cleavage of the chromogenic substrate by human enzyme Coagulation factor X in vitro
# Details: not given
# T1 sequence (P00742 41-179 limits assumed): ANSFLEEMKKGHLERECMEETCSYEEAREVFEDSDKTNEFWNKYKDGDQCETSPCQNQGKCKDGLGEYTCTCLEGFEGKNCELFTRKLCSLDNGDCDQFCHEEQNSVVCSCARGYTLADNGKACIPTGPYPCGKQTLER
# T1 sequence (P00742 235-488 limits assumed): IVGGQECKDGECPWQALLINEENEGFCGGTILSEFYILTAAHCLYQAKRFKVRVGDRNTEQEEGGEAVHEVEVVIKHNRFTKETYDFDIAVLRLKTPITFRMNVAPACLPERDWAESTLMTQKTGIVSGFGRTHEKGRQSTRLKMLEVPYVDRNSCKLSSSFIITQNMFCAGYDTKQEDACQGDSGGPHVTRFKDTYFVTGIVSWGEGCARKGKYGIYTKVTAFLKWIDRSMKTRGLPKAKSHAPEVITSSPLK
row,IC50,Structure (SMILES)
1,5.3 nM,N=C(N)N1CCC(C[C@@H](NS(=O)(=O)Cc2ccccc2C(=O)O)C(=O)NCC(=O)N[C@H]2CCCN(C(=N)N)C2O)CC1 (some centres not stated)

# Biological target: T1, Coagulation factor X
# Experiment: In vitro inhibition of human Coagulation factor X.
# Details: not given
row,IC50,Structure (SMILES)
1,2.1 nM,"N=C(N)N1CCCC(C[C@@H](NS(=O)(=O)Cc2ccccc2C(=O)O)C(=O)NCC(=O)N[C@H]2CCCN(C(=N)N)C2O)C1 (single isomer, unassigned)"
2,1.2 nM,"N=C(N)N1CCCC(C[C@@H](NS(=O)(=O)Cc2ccccc2)C(=O)NCC(=O)N[C@H]2CCCN(C(=N)N)C2O)C1 (single isomer, unassigned)"
3,35 nM,"N=C(N)NCCC[C@@H](NC(=O)OCc1ccccc1)C(=O)NCC(=O)N[C@H]1CCCN(C(=N)N)C1O (single isomer, unassigned)"
4,34.9 nM,N=C(N)NCCC[C@@H](NC(=O)OCc1ccccc1)C(=O)NCC(=O)N[C@H]1CCCN(C(=N)N)C1O (stereo in doubt; 1)
5,5.7 nM,N=C(N)N1CCC(C[C@@H](NS(=O)(=O)Cc2ccccc2C(=O)O)C(=O)NCC(=O)N[C@H]2CCCN(C(=N)N)C2O)CC1 (some centres not stated)
6,1.08 nM,COC(=O)c1ccccc1CS(=O)(=O)N[C@H](CC1CCCN(C(=N)N)C1)C(=O)NCC(=O)N[C@H]1CCCN(C(=N)N)C1O (stereo in doubt; form 2)
7,0.92 nM,N=C(N)N1CCCC(C[C@@H](NS(=O)(=O)Cc2ccccc2)C(=O)NCC(=O)N[C@H]2CCCN(C(=N)N)C2O)C1 (stereo in doubt)
8,2.6 nM,N=C(N)N1CCC(C[C@@H](NS(=O)(=O)Cc2ccccc2-n2cnnn2)C(=O)NCC(=O)N[C@H]2CCCN(C(=N)N)C2O)CC1 (some centres not stated)
9,4.2 nM,N=C(N)N1CCCC(C[C@@H](NS(=O)(=O)Cc2ccccc2C(=O)O)C(=O)NCC(=O)N[C@H]2CCCN(C(=N)N)C2O)C1 (stereo in doubt)
10,1.1 nM,N=C(N)N1CCC(C(NS(=O)(=O)Cc2ccccc2)C(=O)NCC(=O)N[C@H]2CCCN(C(=N)N)C2O)CC1 (some centres not stated)
11,0.83 nM,N=C(N)N1CCC(C[C@@H](NS(=O)(=O)Cc2ccccc2)C(=O)NCC(=O)N[C@H]2CCCN(C(=N)N)C2O)CC1 (some centres not stated)

# Biological target: T1, Coagulation factor X
# Experiment: Concentration required for classical fast inhibition of cleavage of the chromogenic substrate by human enzyme Coagulation factor X in vitro
# Details: not given
row,Ki,Structure (SMILES)
1,23 nM,N=C(N)N1CCC(C[C@@H](NS(=O)(=O)Cc2ccccc2-n2cnnn2)C(=O)NCC(=O)N[C@H]2CCCN(C(=N)N)C2O)CC1 (some centres not stated)

# Biological target: Plasminogen (Homo sapiens, UniProt P00747)
# Experiment: In vitro inhibition of human plasmin.
# Details: not given
# Outline: (§1)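 Purified human enzymes (plasmin, thrombin/factor IIa, trypsin) were each tested for inhibitor-dependent cleavage of a chromogenic substrate. IC50 is the concentration that blocks 50% of substrate cleavage.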
# Chain of Plasminogen (P00747 97-580 limits assumed): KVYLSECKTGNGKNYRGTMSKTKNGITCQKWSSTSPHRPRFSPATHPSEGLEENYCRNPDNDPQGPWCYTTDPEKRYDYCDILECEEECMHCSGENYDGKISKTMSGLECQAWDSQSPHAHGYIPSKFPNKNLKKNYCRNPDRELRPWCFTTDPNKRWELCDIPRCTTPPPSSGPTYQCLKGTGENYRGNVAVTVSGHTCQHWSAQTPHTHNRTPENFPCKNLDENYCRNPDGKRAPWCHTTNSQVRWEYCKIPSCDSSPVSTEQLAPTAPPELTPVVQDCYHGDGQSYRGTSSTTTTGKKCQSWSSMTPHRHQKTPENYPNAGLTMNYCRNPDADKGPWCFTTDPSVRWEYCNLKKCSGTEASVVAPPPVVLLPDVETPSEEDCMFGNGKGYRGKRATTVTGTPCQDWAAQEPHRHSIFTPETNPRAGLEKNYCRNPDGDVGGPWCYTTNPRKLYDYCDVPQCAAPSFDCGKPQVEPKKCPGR
# Chain of Plasminogen (P00747 581-810 limits assumed): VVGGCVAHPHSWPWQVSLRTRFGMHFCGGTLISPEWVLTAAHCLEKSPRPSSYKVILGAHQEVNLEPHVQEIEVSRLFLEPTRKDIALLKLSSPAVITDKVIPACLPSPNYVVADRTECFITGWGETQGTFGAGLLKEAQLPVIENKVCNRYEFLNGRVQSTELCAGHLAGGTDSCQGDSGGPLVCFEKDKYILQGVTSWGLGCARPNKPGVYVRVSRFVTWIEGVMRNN
row,IC50,Structure (SMILES)
1,2500 nM,"N=C(N)N1CCCC(C[C@@H](NS(=O)(=O)Cc2ccccc2C(=O)O)C(=O)NCC(=O)N[C@H]2CCCN(C(=N)N)C2O)C1 (single isomer, unassigned)"
2,919 nM,"N=C(N)N1CCCC(C[C@@H](NS(=O)(=O)Cc2ccccc2)C(=O)NCC(=O)N[C@H]2CCCN(C(=N)N)C2O)C1 (single isomer, unassigned)"
3,> 2500 nM,N=C(N)NCCC[C@@H](NC(=O)OCc1ccccc1)C(=O)NCC(=O)N[C@H]1CCCN(C(=N)N)C1O (stereo in doubt; 1)
4,2500 nM,N=C(N)N1CCC(C[C@@H](NS(=O)(=O)Cc2ccccc2C(=O)O)C(=O)NCC(=O)N[C@H]2CCCN(C(=N)N)C2O)CC1 (some centres not stated)
5,894 nM,COC(=O)c1ccccc1CS(=O)(=O)N[C@H](CC1CCCN(C(=N)N)C1)C(=O)NCC(=O)N[C@H]1CCCN(C(=N)N)C1O (stereo in doubt; form 2)
6,726 nM,N=C(N)N1CCCC(C[C@@H](NS(=O)(=O)Cc2ccccc2)C(=O)NCC(=O)N[C@H]2CCCN(C(=N)N)C2O)C1 (stereo in doubt)
7,872 nM,N=C(N)N1CCC(C[C@@H](NS(=O)(=O)Cc2ccccc2-n2cnnn2)C(=O)NCC(=O)N[C@H]2CCCN(C(=N)N)C2O)CC1 (some centres not stated)
8,> 2500 nM,N=C(N)N1CCCC(C[C@@H](NS(=O)(=O)Cc2ccccc2C(=O)O)C(=O)NCC(=O)N[C@H]2CCCN(C(=N)N)C2O)C1 (stereo in doubt)
9,678 nM,N=C(N)N1CCC(C(NS(=O)(=O)Cc2ccccc2)C(=O)NCC(=O)N[C@H]2CCCN(C(=N)N)C2O)CC1 (some centres not stated)
10,869 nM,N=C(N)N1CCC(C[C@@H](NS(=O)(=O)Cc2ccccc2)C(=O)NCC(=O)N[C@H]2CCCN(C(=N)N)C2O)CC1 (some centres not stated)

# Test system: not listed separately
# Experiment: Concentration required to inhibit the activation of human prothrombin in a preformed complex of factor Xa, factor IIa and phospholipid in vitro
# Details: in the assay text read “factor Va” for “factor IIa”
# Outline: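 The assembled prothrombinase complex was assayed with its natural substrate, prothrombin, to measure inhibition of prothrombin activation. IC50 is the concentration giving 50% inhibition.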
row,IC50,Structure (SMILES)
1,4.2 nM,"N=C(N)N1CCCC(C[C@@H](NS(=O)(=O)Cc2ccccc2)C(=O)NCC(=O)N[C@H]2CCCN(C(=N)N)C2O)C1 (single isomer, unassigned)"
2,7.9 nM,"N=C(N)NCCC[C@@H](NC(=O)OCc1ccccc1)C(=O)NCC(=O)N[C@H]1CCCN(C(=N)N)C1O (single isomer, unassigned)"
3,12 nM,N=C(N)N1CCC(C[C@@H](NS(=O)(=O)Cc2ccccc2C(=O)O)C(=O)NCC(=O)N[C@H]2CCCN(C(=N)N)C2O)CC1 (some centres not stated)
4,3.3 nM,N=C(N)N1CCCC(C[C@@H](NS(=O)(=O)Cc2ccccc2)C(=O)NCC(=O)N[C@H]2CCCN(C(=N)N)C2O)C1 (stereo in doubt)
5,69 nM,N=C(N)N1CCC(C[C@@H](NS(=O)(=O)Cc2ccccc2-n2cnnn2)C(=O)NCC(=O)N[C@H]2CCCN(C(=N)N)C2O)CC1 (some centres not stated)
6,3.1 nM,N=C(N)N1CCC(C[C@@H](NS(=O)(=O)Cc2ccccc2)C(=O)NCC(=O)N[C@H]2CCCN(C(=N)N)C2O)CC1 (some centres not stated)

# Biological target: Prothrombin (Homo sapiens, UniProt P00734)
# Experiment: In vitro inhibition of human thrombin.
# Details: not given
# Outline: as §1
row,IC50,Structure (SMILES)
1,> 2500 nM,"N=C(N)N1CCCC(C[C@@H](NS(=O)(=O)Cc2ccccc2C(=O)O)C(=O)NCC(=O)N[C@H]2CCCN(C(=N)N)C2O)C1 (single isomer, unassigned)"
2,> 2500 nM,"N=C(N)N1CCCC(C[C@@H](NS(=O)(=O)Cc2ccccc2)C(=O)NCC(=O)N[C@H]2CCCN(C(=N)N)C2O)C1 (single isomer, unassigned)"
3,> 2500 nM,N=C(N)NCCC[C@@H](NC(=O)OCc1ccccc1)C(=O)NCC(=O)N[C@H]1CCCN(C(=N)N)C1O (stereo in doubt; 1)
4,> 2500 nM,N=C(N)N1CCC(C[C@@H](NS(=O)(=O)Cc2ccccc2C(=O)O)C(=O)NCC(=O)N[C@H]2CCCN(C(=N)N)C2O)CC1 (some centres not stated)
5,> 2500 nM,COC(=O)c1ccccc1CS(=O)(=O)N[C@H](CC1CCCN(C(=N)N)C1)C(=O)NCC(=O)N[C@H]1CCCN(C(=N)N)C1O (stereo in doubt; form 2)
6,> 2500 nM,N=C(N)N1CCCC(C[C@@H](NS(=O)(=O)Cc2ccccc2)C(=O)NCC(=O)N[C@H]2CCCN(C(=N)N)C2O)C1 (stereo in doubt)
7,> 2500 nM,N=C(N)N1CCC(C[C@@H](NS(=O)(=O)Cc2ccccc2-n2cnnn2)C(=O)NCC(=O)N[C@H]2CCCN(C(=N)N)C2O)CC1 (some centres not stated)
8,352 nM,N=C(N)N1CCCC(C[C@@H](NS(=O)(=O)Cc2ccccc2C(=O)O)C(=O)NCC(=O)N[C@H]2CCCN(C(=N)N)C2O)C1 (stereo in doubt)
9,> 2500 nM,N=C(N)N1CCC(C(NS(=O)(=O)Cc2ccccc2)C(=O)NCC(=O)N[C@H]2CCCN(C(=N)N)C2O)CC1 (some centres not stated)
10,> 2500 nM,N=C(N)N1CCC(C[C@@H](NS(=O)(=O)Cc2ccccc2)C(=O)NCC(=O)N[C@H]2CCCN(C(=N)N)C2O)CC1 (some centres not stated)

# Biological target: Serine protease 1 (Homo sapiens, UniProt P07477)
# Experiment: In vitro inhibition of human trypsin.
# Details: not given
# Outline: as §1
# Chain of Serine protease 1 (P07477 whole entry): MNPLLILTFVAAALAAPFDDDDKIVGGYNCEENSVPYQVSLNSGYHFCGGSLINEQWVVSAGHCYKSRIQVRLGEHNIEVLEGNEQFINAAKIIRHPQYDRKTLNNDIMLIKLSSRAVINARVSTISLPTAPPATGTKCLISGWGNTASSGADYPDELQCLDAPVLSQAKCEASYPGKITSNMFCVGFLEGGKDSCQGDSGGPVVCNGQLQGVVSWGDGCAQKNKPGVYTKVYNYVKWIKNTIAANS
row,IC50,Structure (SMILES)
1,240 nM,"N=C(N)N1CCCC(C[C@@H](NS(=O)(=O)Cc2ccccc2C(=O)O)C(=O)NCC(=O)N[C@H]2CCCN(C(=N)N)C2O)C1 (single isomer, unassigned)"
2,120 nM,"N=C(N)N1CCCC(C[C@@H](NS(=O)(=O)Cc2ccccc2)C(=O)NCC(=O)N[C@H]2CCCN(C(=N)N)C2O)C1 (single isomer, unassigned)"
3,115 nM,N=C(N)NCCC[C@@H](NC(=O)OCc1ccccc1)C(=O)NCC(=O)N[C@H]1CCCN(C(=N)N)C1O (stereo in doubt; 1)
4,447 nM,N=C(N)N1CCC(C[C@@H](NS(=O)(=O)Cc2ccccc2C(=O)O)C(=O)NCC(=O)N[C@H]2CCCN(C(=N)N)C2O)CC1 (some centres not stated)
5,124 nM,COC(=O)c1ccccc1CS(=O)(=O)N[C@H](CC1CCCN(C(=N)N)C1)C(=O)NCC(=O)N[C@H]1CCCN(C(=N)N)C1O (stereo in doubt; form 2)
6,31 nM,N=C(N)N1CCCC(C[C@@H](NS(=O)(=O)Cc2ccccc2)C(=O)NCC(=O)N[C@H]2CCCN(C(=N)N)C2O)C1 (stereo in doubt)
7,537 nM,N=C(N)N1CCC(C[C@@H](NS(=O)(=O)Cc2ccccc2-n2cnnn2)C(=O)NCC(=O)N[C@H]2CCCN(C(=N)N)C2O)CC1 (some centres not stated)
8,33 nM,N=C(N)N1CCCC(C[C@@H](NS(=O)(=O)Cc2ccccc2C(=O)O)C(=O)NCC(=O)N[C@H]2CCCN(C(=N)N)C2O)C1 (stereo in doubt)
9,25 nM,N=C(N)N1CCC(C(NS(=O)(=O)Cc2ccccc2)C(=O)NCC(=O)N[C@H]2CCCN(C(=N)N)C2O)CC1 (some centres not stated)
10,169 nM,N=C(N)N1CCC(C[C@@H](NS(=O)(=O)Cc2ccccc2)C(=O)NCC(=O)N[C@H]2CCCN(C(=N)N)C2O)CC1 (some centres not stated)

# Test system: not listed separately
# Experiment: Ratio of inhibitory concentration of prothrombinase to that of human factor Xa was determined
# Details: not given
row,Ratio,Structure (SMILES)
1,2.3,N=C(N)N1CCC(C[C@@H](NS(=O)(=O)Cc2ccccc2C(=O)O)C(=O)NCC(=O)N[C@H]2CCCN(C(=N)N)C2O)CC1 (some centres not stated)
2,3,N=C(N)N1CCC(C[C@@H](NS(=O)(=O)Cc2ccccc2-n2cnnn2)C(=O)NCC(=O)N[C@H]2CCCN(C(=N)N)C2O)CC1 (some centres not stated)
3,3.7,N=C(N)N1CCC(C[C@@H](NS(=O)(=O)Cc2ccccc2)C(=O)NCC(=O)N[C@H]2CCCN(C(=N)N)C2O)CC1 (some centres not stated)
